# EP2 antag: blocks the human prostaglandin E2 receptor EP2; P43116; C6 glioma cells expressing human EP2, cAMP TR-FRET; cells stimulated with saturating PGE2; inhibition, % at 25 µM; 260,000 tested, 0.52% active; AID 1422;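 active means percent inhibition above 40 after rounding to a whole number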;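 further: rat C6 glioma host cells with rolipram phosphodiesterase inhibitor present; the protocol text gives 20 µM as final concentration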
# GPR7 antagonist: human neuropeptides B/W receptor 1 antagonism; inhibition, % at 4.4 µM; P48145; AID 1861; 290,000 tested, 1.1% active; GPR7-expressing cells, fluorescence antagonist assay; in the data active means inhibition above about 16%, passing the limit was not always enough;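 further: cells stimulated with the agonist NPW; 0% = agonist with vehicle and 100% = vehicle without agonist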
# CHO parental Ca: counter-screen: ATP calcium response change in parental CHO cells; parental CHO-K1, ATP-induced calcium, Fluo-8 fluorescence; inhibition, % at 5.6 µM; 330,000 tested, 0.63% active; AID 463079;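 active means inhibition above that plate's mean sample inhibition plus 3 SD, cut at about 26% in these data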;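 further: 0% = ATP-challenged DMSO wells and 100% = DMSO wells without ATP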
#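 Measured by: calcium-sensitive Fluo-8 fluorescence / Test system: CHO parental line / Controls: ATP-challenged DMSO wells low, unchallenged DMSO wells high / Measure: % inhibition / Compound: single nominal dose of 5.6 µM per compound / Replicates: single well per compound, no replicates / Reagent: ATP as calcium-mobilizing challenge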
# EP2 modulator: EP2 receptor (human) modulation | EP2-expressing cells, cAMP HTRF FRET, PGE2 co-stimulation | induction, % at 25 µM | 260,000 tested, 0.83% active;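 active means compounds whose cAMP rise, as percent of the full-agonist control response, exceeds 60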;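 further: rat C6 glioma line stably carrying human EP2 under a CMV promoter; the protocol text gives 20 µM as final concentration; 100% = response of wells given 1 µM PGE2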
# OX1R antag-1: antagonists of human orexin 1 receptor (OX1R) | inhibition, % at 6.6 µM | OX1R-expressing cells, FRET antagonist read-out | O43613 | AID 485270 | 330,000 tested, 1.8% active; in the data active means inhibition mostly above about 38%, no sharp cut-off; inactive means mostly below about 40%;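 further: 0% = agonist challenge alone and 100% = reference antagonist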
# Target sequence (O43613 whole entry, looked up): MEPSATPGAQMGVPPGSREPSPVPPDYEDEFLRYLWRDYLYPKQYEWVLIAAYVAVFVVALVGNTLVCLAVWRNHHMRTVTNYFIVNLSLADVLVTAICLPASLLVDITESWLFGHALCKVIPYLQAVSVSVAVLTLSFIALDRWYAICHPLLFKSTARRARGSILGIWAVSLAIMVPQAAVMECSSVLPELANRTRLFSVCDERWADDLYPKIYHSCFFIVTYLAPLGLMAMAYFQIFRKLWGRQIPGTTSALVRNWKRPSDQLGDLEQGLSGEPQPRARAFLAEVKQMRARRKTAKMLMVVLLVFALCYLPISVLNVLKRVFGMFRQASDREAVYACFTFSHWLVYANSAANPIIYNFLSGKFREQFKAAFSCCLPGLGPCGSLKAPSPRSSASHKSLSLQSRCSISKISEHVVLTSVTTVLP
# OX1R antag-2: antagonists of human orexin 1 receptor. O43613. CHO/OX1R cells, Fluo-8 calcium fluorescence, orexin A. inhibition, % at 5 µM. 330,000 tested, 0.43% active. AID 434989;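 active means inhibition above its plate's threshold, mean inhibition of all tested compounds on the plate plus 3 SD, cut at about 37% in these data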;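 further: 0% = orexin A challenge wells and 100% = SB-334867-A antagonist wells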
# Numbers without * were called inactive; nt = no result given. Compounds with a hit are over-represented: about 3.7% of the library has one in this group of screens.
SMILES,EP2 antag,GPR7 antagonist,CHO parental Ca,EP2 modulator,OX1R antag-1,OX1R antag-2
CN(C)CCCNC1=CC(=O)OC12CCCCC2,1.5,-0.6,-8.3,14.8,7.8,-15.8
CCCN1C(=O)c2ccc(C(=O)Nc3nccs3)cc2C1=O,16.0,-5.3,-5.9,0.3,45.2*,-6.9
Cc1ccc(-c2ccccc2NC(=O)Cn2c(=O)n(C(C)C)c3ncccc32)o1,3.4,nt,nt,-32.2,nt,nt
CC(=O)N(Cc1ccco1)C1(C(=O)NC2CCCCC2)CCCCC1,8.6,15.5,-9.4,3.5,15.1,-19.6
O=C(c1ccccc1)N1C(=O)C(c2ccccc2)Oc2ccccc21 (centres undefined),11.4,-7.8,-9.9,81.3*,13.3,-26.5
Cc1cc(/C=C2\C(=N)N3N=C(S(C)(=O)=O)SC3=NC2=O)c(C)n1Cc1ccccc1,19.6,8.5,-0.5,-25.3,57.9*,-2.1
CCCOc1ccc(C(=O)NNC(=S)NC(C)=O)cc1,9.1,-8.8,-1.7,17.6,14.9,-10.1
CSC1=C(C#N)C(c2ccccc2Cl)C(C(=O)c2cccs2)C(O)(C(F)(F)F)N1 (centres undefined),13.9,-1.5,3.2,29.9,62.4*,21.4
CCOC(=O)c1ccoc1CN1CCN(S(=O)(=O)c2ccc(C)c(C)c2)CC1,nt,nt,-17.4,nt,18.5,-19.7
CC1Cc2ccccc2N1C(=O)COC(=O)c1ccc([N+](=O)[O-])o1 (centres undefined),nt,nt,-5.3,nt,39.6*,4.9
C[C@H]1C[C@@H]2[C@@H]3CCC4=CC(=O)C=C[C@@]4(C)[C@@]3(Cl)[C@H](Cl)C[C@@]2(C)[C@]1(O)C(=O)COP(=O)(O)O,40.7*,nt,nt,15.7,nt,nt
O=C1c2ccccc2-c2onc3ccc(NCc4ccco4)c1c23,31.6,-7.7,36.8,-26.1,81.6*,62.3*
CCOc1ncccc1C(=O)OCC(=O)Nc1cccc(C(C)=O)c1,7.5,4.1,-12.9,16.9,7.0,-12.4
Cc1ccc2cc(CN(Cc3cccs3)C(c3nnnn3C3CCCCC3)C(C)C)c(=O)[nH]c2c1 (centres undefined),13.6,nt,nt,39.0,nt,nt
Cc1nc(SCc2nc3ccccc3[nH]2)c2oc3cc([N+](=O)[O-])ccc3c2n1,nt,nt,-24.0,nt,22.3,-19.7
COc1ccc(-n2nc(C(=O)NCC(=O)NC3CCCCCC3)c3ccccc3c2=O)cc1OC,nt,-5.3,-13.9,nt,13.3,-28.7
CC(=O)N1CCCc2cc(S(=O)(=O)N3CCCC(C(=O)N4CCN(c5ccccc5)CC4)C3)ccc21 (centres undefined),nt,-7.2,8.3,nt,21.4,6.6
COc1ccc(OC)c(COC(=O)c2cc([N+](=O)[O-])ccc2N2CCOCC2)c1,nt,nt,-15.4,nt,32.2*,5.3
COc1ccc(COC(=O)CN2C(=O)NC3(CC(C)CC(C)(C)C3)C2=O)cc1F (centres undefined),nt,nt,-23.8,nt,10.2,-15.5
CCCCCC(=O)Nc1cccc(-c2nc3ncccc3o2)c1,-1.7,-9.3,-12.6,-34.3,13.5,-10.9
COC(=O)c1cc2sccc2n1CC(=O)N1CCCc2ccccc21,5.0,-13.3,-10.4,30.5,-1.2,-23.8
C=CCNC(=O)N1CCc2[nH]c3ccc(F)cc3c2C1,nt,1.0,0.6,nt,7.9,-11.3
COCCn1c(SCC(=O)N2CCCc3ccccc32)nc2ccccc2c1=O,8.1,-7.7,-9.2,-7.1,53.0*,2.3
CCSc1ncnc2sc(C)c(C)c12,6.0,-6.7,-7.0,38.6,13.5,-10.3
O=C(NCCOC(=O)c1ccc([N+](=O)[O-])cc1)c1cccnc1,4.6,-3.1,1.8,2.7,68.7*,-9.2
SMILES,EP2 antag,GPR7 antagonist,CHO parental Ca,EP2 modulator,OX1R antag-1,OX1R antag-2
FC(F)(F)c1cc(-c2cccs2)nc2ncnn12,0.4,-14.8,4.1,7.7,62.1*,-6.0
O=C(/C=C/c1ccc(Br)cc1)c1ccco1,16.4,22.2*,-11.2,-39.1,3.6,-6.6
COC(=O)c1ccc(/C=C2/SC(=S)N(CCCC(=O)Nc3ccc(O)cc3)C2=O)cc1,nt,-21.8,0.5,nt,25.0,-0.8
O=c1cc(-c2cccnc2)oc2c1ccc1ccccc12,3.9,-11.9,-2.7,16.6,36.4*,-12.2
CSc1nc(C)cc(OCCNS(=O)(=O)c2cc(C)ccc2C)n1,8.3,-1.9,-13.8,4.4,70.7*,0.7
Cn1c(=O)c2c(nc(SCc3ccccc3)n2Cc2ccc(Cl)cc2)n(C)c1=O,5.2,-21.1,-10.0,58.6,-4.5,-5.4
O=c1c2ccccc2sc2c(CO)ccc(NCCN3CCCCC3)c12,58.3*,nt,nt,-42.4,nt,nt
COc1ccc(Br)cc1/C=N/NC(=O)c1cc(OC)c(OC)c(OC)c1,15.2,5.8,-10.2,-43.3,3.1,2.9
N=c1n(CCN2CCCCC2)c2ccccc2n1CC(O)c1ccc(Cl)c(Cl)c1 (centres undefined),nt,36.2*,-24.1,-52.4,9.0,-21.4
CN(CCCC(=O)O)S(=O)(=O)c1ccc2c(c1)C(=O)c1cc(S(=O)(=O)N(C)CCCC(=O)O)ccc1-2,nt,-10.4,-5.3,nt,50.6*,-5.7
O=C(COC(=O)c1cc(S(=O)(=O)Nc2ccccc2Cl)ccc1O)Nc1nc2ccccc2s1,-0.7,0.1,nt,-33.8,nt,nt
Cc1cc(NC(=O)c2ccccc2NS(=O)(=O)c2c(C)c(C)cc(C)c2C)no1,nt,-6.7,-2.8,3.1,32.0,-1.7
Cc1ccccc1C(=O)c1cccn1CC(=O)NCC(C)c1ccccc1 (centres undefined),nt,-3.4,-23.4,nt,38.9*,15.8
Cc1cccc(C(=O)O/N=C2/CC3CCC2(C)C3(C)C)c1 (centres undefined),7.7,-7.2,30.7*,-49.8,12.6,-36.6
O=[N+]([O-])c1ccc(-c2ccc(C=Nc3cccc4ccccc34)o2)cc1,nt,-3.4,4.9,20.9,47.9*,-2.6
CN(C)/C=C/C(=O)c1ccc(Oc2ccccc2)cc1,12.6,-2.1,-6.8,-16.0,13.0,0.1
Cc1cccc(Cn2nc(C(C)(C)C)cc2C(=O)N2CCOCC2)c1,nt,-8.1,-3.6,nt,2.5,-15.5
c1ccc(C[C@H]2CN=C(Nc3ccccc3)N2CCCC2CCCCC2)cc1,nt,nt,-23.7,nt,5.3,0.0
O=C(O)c1c2c(nc3ccc(Cl)cc13)CCC2,11.3,-9.6,8.6,-24.0,12.6,-7.1
O=c1[nH]c(=S)[nH]c2c1CN(CCCN1CCOCC1)CN2,101.9*,nt,nt,-42.4,nt,nt
CS(=O)(=O)c1ccccc1C(=O)Nc1nc2ccccc2[nH]1,108.5*,2.8,-13.3,-1.7,18.6,-8.8
CN1c2cccc3cccc(c23)N(C)C1c1cccs1,4.7,-11.2,-19.0,64.4*,17.0,-18.0
CC(=O)COc1ccc2c(C)c(-c3ccccc3)c(=O)oc2c1,7.4,2.5,-11.7,-34.2,17.5,-21.8
CSC[C@H](NC(=O)COc1cc2c(c3oc(=O)c(C)c(C)c13)CCC(C)(C)O2)C(=O)O,nt,-10.3,3.2,nt,-10.2,-14.1
O=[N+]([O-])c1cc(Br)c(Nc2ccccc2)c([N+](=O)[O-])c1,nt,29.0,16.4,nt,49.7*,17.3
